Consider 39 compounds from ChEMBL document CHEMBL4513216, “Probing the Open Global Health Chemical Diversity Library for Multistage-Active Starting Points for Next-Generation Antimalarials” (ACS Infect Dis, 2020).

The nature of this data set: Toxicity liver stage against HepG2, at 10uM. It counts as cell-based. On the set-up: test concentration 10 uM, cell line HepG2-A16-CD81EGFP. To be noted: human, HepG2-A16-CD81EGFP cells; read-out: INHIBITION
Summed up: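 Uninfected HepG2-A16-CD81EGFP cells, 3 × 10^3 per well, 1536-well, plated on prespotted compound at 10 μM final, parasite-free screening media added to match infected plates; puromycin 10 μM positive, DMSO 0.5% negative; run in parallel with 48 h PbLuc assay at 37 °C, 5% CO2; viability by CellTiter-Glo luminescence, normalized to controls.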
With `Cn1c(=O)c2sccc2n(Cc2ccccc2)c1=O`, the cytotoxicity at 10 µM was 4.84%.
In the case of `COc1cc(CN2CCCC2c2cccc(F)c2)cc(OC)c1OC` (centres undefined) it was -2.03%; in that of `Cc1cc(C(=O)N2CCN(c3nc4ccccc4s3)CC2)no1`, -110%.
In the case of `CC(C)CNC(=O)c1cn(C(C)C)cc2c(=O)[nH]nc1-2` it was 0.583%; in that of `O=C(NC1CCC1)[C@H]1C[C@H]2NCCO[C@@H]2C1`, -131%; in that of `COc1cc(C(=O)NC(C)C)nc2c(C)cc(F)cc12`, 2.43%.
In the case of `CCOCC1CN(S(C)(=O)=O)Cc2cnn(C)c21` (centres undefined) it was -15.4%; in that of `O=C(CC1CC1)NCc1cc(=O)n2c(n1)CN(Cc1ccoc1)CCC2`, -20.6%.
In the case of `COCC(=O)N1CCCCC1c1nc(C)c2c(n1)N(C1CC1)C(=O)CC2` (centres undefined), the cytotoxicity at 10 µM was -1%.
Turning to `CN1CCC(Cc2cc(N(C)C)ncn2)C1` (centres undefined), the cytotoxicity at 10 µM was found to be 3.19%.
In the case of `COc1ccccc1C1(O)CCCN(C(=O)c2cnc(SC)nc2)C1` (centres undefined) it was 7.27%; in that of `Fc1ccc(CN2CCC(c3nccnc3-n3ccnc3)CC2)cc1`, -0.259%; in that of `CC(=O)Nc1ccc(CNC2COc3c2ccc(C)c3C)cc1` (centres undefined), 6.56%.
In the case of `NC(=O)C1CCCN(S(=O)(=O)c2cnn(-c3ccccc3)c2)C1` (centres undefined) it was -66.6%; in that of `CCc1cc(=O)[nH]c(-c2ccc(NCCC(C)O)nc2)n1` (centres undefined), -127%; in that of `CC(CC(=O)N1CCN(c2cnccn2)CC1)c1ccc(F)cc1` (centres undefined), -48%.
In the case of `Cc1ccc(C(=O)NCC(C)CN2CCCC2=O)c(=O)[nH]1` (centres undefined) it was -8.57%; in that of `CC(NC(=O)c1ccc(C#N)cn1)C1(N2CCOCC2)CCCC1` (centres undefined), 2.54%.
On to `CC(C)N(Cc1ccccn1)C(=O)CCC(=O)c1ccc(F)cc1F`, for which the cytotoxicity at 10 µM is -0.535%.
In the case of `CC(C)c1ocnc1C(=O)N1CC(=O)Nc2cccnc21` it was 1.56%.
In the case of `CN(C)c1ncc(CNC(=O)Nc2ccccc2C(F)(F)F)n1C` it was -55.3%.
Turning to `COc1ccc(-c2nnc(SC(C)C(=O)NC3CC3)[nH]2)c(OC)c1` (centres undefined), the cytotoxicity at 10 µM was found to be 45.3%.
In the case of `Cc1nn(CC(=O)N2CCCC2Cn2cccn2)c(C)c1Cl` (centres undefined) it was 2.27%; in that of `Cc1nc(COC[C@@H]2CC[C@H]3[C@H](CCN3C(=O)C3CC3)O2)cs1`, -73.9%; in that of `O=C1CC(c2cccnc2)C2(CCN(C(=O)N3CCOCC3)CC2)N1` (centres undefined), -79.5%.
In the case of `C[C@H]1CN(C(=O)N(C)C)C[C@@]12CCN(c1ccsc1)C2=O` it was -73.1%; in that of `CC(C)Nc1ncnc2c1CCN(C(=O)CN(C)C)CC2`, -70.9%; in that of `Cc1cccc(C(=O)N2Cc3ccccc3C3(CCN(C)CC3)C2)n1`, -73.5%.
For the compound `Cc1ccc(NCCCNC(=O)C2CC3(CCNCC3)CN2C)nc1` (centres undefined), the cytotoxicity at 10 µM turned out to be 6.07%.
Take `Cc1cc(C(=O)N2CCNC(c3ccccc3)C2)c2ccc(F)cc2n1` (centres undefined): the cytotoxicity at 10 µM amounted to 3.09%.
In the case of `COc1ccccc1CC(=O)N1CCC(NCc2cc[nH]c2)CC1` it was 0.593%.
In the case of `COc1cc2c(cc1CNC(Cc1cccs1)c1nccs1)OCCO2` (centres undefined) it was -1.6%.
In the case of `COCCN1C(=O)CC[C@@H]2[C@H]1CCN2Cc1ccc(C)s1`, the cytotoxicity at 10 µM was -70.4%.
In the case of `CCN(CC)Cc1cn2c(n1)CN(C(=O)c1cnccn1)CC2` it was 6.15%.
Regarding `O=C(NCc1ccccn1)[C@H]1COC[C@H]2CN(CC3CC3)C[C@H]21`, the cytotoxicity at 10 µM is -80.8%.
In the case of `Cc1cccc(CN2C[C@@H]3CN(C4CCOCC4)C[C@@H]3C2=O)c1` it was -130%; in that of `Cc1ccsc1C(=O)N1CC[C@@H](N(C)C)[C@@H]1Cc1cnn(C)c1`, -77.6%.
Turning to `CN1CCNC(=O)C12CCN(Cc1ccco1)CC2`, the cytotoxicity at 10 µM is -81.3%.
In the case of `CCOCC1CN(CCN2CCCCC2)Cc2cnn(C)c21` (centres undefined) it was -99.9%.
